Measured values taken from ChEMBL document CHEMBL1148469, “Structural basis for the synthesis of indirubins as potent and selective inhibitors of glycogen synthase kinase-3 and cyclin-dependent kinases” (J Med Chem, 2004).

Columns and labels:
[1] = target: Glycogen synthase kinase-3 alpha/beta (Sus scrofa); assay: Inhibition of glycogen synthase kinase-3-alpha/beta (GSK-3-alpha/beta) in porcine brain relative to indirubin
[2] = target: Cyclin-dependent kinase 5/CDK5 activator 1 (Homo sapiens, UniProt Q00535); assay: Inhibitory activity against Cyclin-dependent kinase 5-p35nck5a; format: protein-complex assay
Chain of Cyclin-dependent kinase 5/CDK5 activator 1 (Q00535 whole entry, the tested form may be a part): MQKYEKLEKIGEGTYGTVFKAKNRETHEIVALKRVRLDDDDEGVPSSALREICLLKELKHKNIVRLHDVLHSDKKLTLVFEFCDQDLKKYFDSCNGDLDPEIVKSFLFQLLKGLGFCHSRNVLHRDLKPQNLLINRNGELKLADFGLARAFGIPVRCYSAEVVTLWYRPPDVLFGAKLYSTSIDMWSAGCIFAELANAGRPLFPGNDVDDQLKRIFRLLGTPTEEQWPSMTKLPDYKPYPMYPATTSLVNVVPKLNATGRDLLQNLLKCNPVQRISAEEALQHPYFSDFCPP
Chain of Cyclin-dependent kinase 5/CDK5 activator 1 (Q15078 whole entry, further chain, the tested form may be a part): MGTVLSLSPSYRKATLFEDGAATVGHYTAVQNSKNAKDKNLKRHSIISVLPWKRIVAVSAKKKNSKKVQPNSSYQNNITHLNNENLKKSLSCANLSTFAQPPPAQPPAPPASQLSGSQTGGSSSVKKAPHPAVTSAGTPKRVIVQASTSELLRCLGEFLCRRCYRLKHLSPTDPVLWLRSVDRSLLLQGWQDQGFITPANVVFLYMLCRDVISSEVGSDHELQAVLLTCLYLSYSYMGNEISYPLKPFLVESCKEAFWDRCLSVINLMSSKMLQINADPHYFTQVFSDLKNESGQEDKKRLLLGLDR
Procedure, shortened: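 Recombinant mammalian CDK5 and p25 (truncated p35 activator), each expressed in E. coli as a GST fusion, purified on glutathione-agarose and mixed in equal amounts. IC50 from dose-response curves.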

[3] = target: Cyclin-dependent kinase 1/cyclin B (Marthasterias glacialis); assay: Inhibitory activity against cyclin dependent kinase 1-cyclinB from starfish (Marthasterias glacialis) oocytes
[4] = target: Glycogen synthase kinase-3 alpha/beta (Sus scrofa); assay: Inhibitory activity against GSK-3-alpha/beta from porcine brain

IC50 [1] [nM]	IC50 [2] [nM]	IC50 [3] [nM]	IC50 [4] [nM]	SMILES
62	–	–	–	Cc1ccc2[nH]c(O)c(C3=Nc4ccccc4C3=O)c2c1
–	400	–	–	CO/N=C1/C(c2c(O)[nH]c3ccccc23)=Nc2ccccc21
–	> 100000	> 100000	4500	O=C1C(c2c(O)[nH]c3cc(Br)ccc23)=Nc2cc(Br)ccc21
–	150	–	–	O=Nc1c(-c2c(O)[nH]c3cc(Br)c([N+](=O)[O-])cc23)[nH]c2ccccc12
–	1000	–	–	O=C1C(c2c(O)[nH]c3cc(F)ccc23)=Nc2ccccc21
–	100	650	20	O=Nc1c(-c2c(O)[nH]c3cc(Cl)ccc23)[nH]c2ccccc12
–	> 100000	92000	> 100000	Cn1c(O)c(-c2[nH]c3ccccc3c2N=O)c2ccc(Br)cc21
–	60000	30000	25	Cc1cc2c(C3=Nc4ccccc4C3=O)c(O)[nH]c2cc1Br
55	–	–	–	O=C1C(c2c(O)[nH]c3ccc(Br)cc23)=Nc2ccccc21
350	–	–	–	O=C1C(c2c(O)[nH]c3ccccc23)=Nc2ccc(Br)cc21
42	–	–	–	O=C1C(c2c(O)[nH]c3ccc([N+](=O)[O-])cc23)=Nc2ccccc21
–	200	30000	17	CC(=O)O/N=C1/C(c2c(O)[nH]c3cc(Cl)ccc23)=Nc2ccccc21
–	150	320	130	O=Nc1c(-c2c(O)[nH]c3cc(F)ccc23)[nH]c2ccccc12
–	5300	1600	55	O=C1C(c2c(O)[nH]c3cc(I)ccc23)=Nc2ccccc21
–	> 100000	> 100000	> 100000	Cn1c(O)c(C2=Nc3ccccc3C2=O)c2ccc(Br)cc21
–	2400	4200	240	C=Cc1ccc2c(C3=Nc4ccccc4C3=O)c(O)[nH]c2c1
–	130	–	–	Cc1cc2c(-c3[nH]c4ccccc4c3N=O)c(O)[nH]c2cc1Br
–	10000	10000	> 100000	O=C1C(c2c(O)[nH]c3cccc(Cl)c23)=Nc2ccccc21
250	–	–	–	O=C1C(c2c(O)[nH]c3ccc(Br)cc23)=Nc2ccc(Br)cc21

IC50 [1] [nM]	IC50 [2] [nM]	IC50 [3] [nM]	IC50 [4] [nM]	SMILES
–	700	–	–	CC(=O)O/N=C1/C(c2c(O)[nH]c3ccccc23)=Nc2ccccc21
–	53000	–	–	O=C1C(c2c(O)[nH]c3cc(Br)ccc23)=Nc2ccccc21
–	300	–	–	O=Nc1c(-c2c(O)[nH]c3cc(I)ccc23)[nH]c2ccccc12
–	300	–	–	CC(=O)O/N=C1/C(c2c(O)[nH]c3cc(F)ccc23)=Nc2ccccc21
–	1300	2200	13	CC(=O)O/N=C1/C(c2c(O)[nH]c3cc(I)ccc23)=Nc2ccccc21
–	–	3000	–	O=Nc1c(-c2c(O)[nH]c3ccccc23)[nH]c2cc(Br)ccc12
–	2200	3700	30	CO/N=C1/C(c2c(O)[nH]c3cc(Br)ccc23)=Nc2ccccc21
–	> 100000	73000	–	Cn1c(O)c(-c2[nH]c3ccccc3c2N=O)c2ccccc21
50	–	–	–	O=C1C(c2c(O)[nH]c3ccc(Cl)cc23)=Nc2ccccc21
78	–	–	–	O=C1C(c2c(O)[nH]c3ccc(F)cc23)=Nc2ccccc21
–	60000	45000	30	O=C1C(c2c(O)[nH]c3cc(Cl)c(Cl)cc23)=Nc2ccccc21
–	> 100000	> 100000	22000	O=C1C(c2c(O)[nH]c3ccccc23)=Nc2cc(Br)ccc21
–	> 100000	> 100000	100	O=C1C(c2c(O)[nH]c3cc(Br)c([N+](=O)[O-])cc23)=Nc2ccccc21
–	400	1600	65	C=Cc1ccc2c(C3=Nc4ccccc4/C3=N\OC(C)=O)c(O)[nH]c2c1
–	> 100000	> 100000	140	O=C1C(c2c(O)[nH]c3cc(Cl)ccc23)=Nc2ccccc21
–	420	1200	60	C=Cc1ccc2c(-c3[nH]c4ccccc4c3N=O)c(O)[nH]c2c1
–	> 100000	> 100000	–	Cn1c(O)c(C2=Nc3ccccc3C2=O)c2ccccc21
–	1300	17000	120	O=Nc1c(-c2c(O)[nH]c3cc(Br)ccc23)[nH]c2cc(Br)ccc12

SMILES	IC50 [1] [nM]	IC50 [2] [nM]	IC50 [3] [nM]	IC50 [4] [nM]
CC(=O)O/N=C1/C(=C2/C(=O)Nc3cc(Br)c([N+](=O)[O-])cc32)Nc2ccccc21	–	31000	11000	6
CC(=O)O/N=C1/C(=C2/C(=O)Nc3cc(Br)c(C)cc32)Nc2ccccc21	–	30000	31000	7
CC(=O)O/N=C1/C(=C2/C(=O)Nc3cc(Br)ccc32)Nc2ccccc21 [6-BROMOINDIRUBIN-3'-ACETOXIME]	–	2400	63000	10
CC(=O)O/N=C1/C(=C2/C(=O)Nc3cc(Cl)c(Cl)cc32)Nc2ccccc21 [INDIRUBIN 1]	–	100	30000	4
